Test results as given in ChEMBL document CHEMBL5244249, “Discovery of tofacitinib derivatives as orally active antitumor agents based on the scaffold hybridization strategy” (Eur J Med Chem, 2020).
Calls of active or inactive are those of the source. No cut-off for these calls is given here.

Legend:
BGC-823 = test: Antiproliferative activity against human BGC-823 cells assessed as inhibition of cell growth incubated for 72 hrs by MTT assay; type: functional, cell-based; settings: BGC-823, 72 h
Procedure, shortened: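 Antiproliferative screen in gastric cancer lines MGC-803, HGC-27 and BGC-823 by MTT assay; IC50 reported as mean ± SD.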

[1] = Cytotoxicity against human GES1 cells assessed as inhibition of cell growth incubated for 72 hrs by MTT assay; type: toxicity, cell-based
MGC-803 [2] = test: Inhibition of colony formation in human MGC-803 cells at 2 uM incubated for 9 days by crystal violet staining based analysis relative to control; type: functional; settings: MGC-803, 216 h, time 9 day
Procedure, shortened: (§1)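 Clonogenic assay: MGC-803 cells grown 9 days with 0, 1, 2 or 3 μM; colonies counted and inhibition rate calculated against untreated control; mean ± SD of three independent experiments.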

MGC-803 [3] = test: Inhibition of colony formation in human MGC-803 cells at 3 uM incubated for 9 days by crystal violet staining based analysis relative to control; type: functional; settings: MGC-803, 216 h, time 9 day; procedure, shortened: as §1
MGC-803 [4] = test: Inhibition of cell migration in human MGC-803 cells incubated for 24 hrs by wound healing assay; type: functional, cell-based; settings: dose 5-10 µM
Procedure, shortened: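 Wound-healing scratch assay in MGC-803 monolayers; 24 h exposure to 0, 5, 7.5 or 10 μM; migration quantified; three independent experiments, mean ± SD.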

MGC-803 [5] = test: Induction of apoptosis in human MGC-803 cells assessed as nuclear condensation at 5 to 10 uM incubated for 24 hrs by Hoechst 33342 staining based fluorescence microscopic analysis; type: functional, cell-based; settings: dose 5-10 µM
Procedure, shortened: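 MGC-803 cells treated at 0, 5, 7.5 and 10 μM; cell morphology and nuclear morphology (fragmentation, condensation) examined by staining and imaging; three independent experiments, mean ± SD.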

MGC-803 [6] = test: Induction of apoptosis in human MGC-803 cells assessed as late apoptotic cells at 5 uM incubated for 24 hrs by Annexin V-FITC/PI staining based flow cytometric analysis (reference value: 3.8 %); type: functional
MGC-803 [7] = test: Induction of apoptosis in human MGC-803 cells assessed as necrotic cells at 7.5 uM incubated for 24 hrs by Annexin V-FITC/PI staining based flow cytometric analysis (reference value: 2.0 %); type: functional
MGC-803 [8] = test: Induction of apoptosis in human MGC-803 cells assessed as late apoptotic cells at 5 uM incubated for 48 hrs by Annexin V-FITC/PI staining based flow cytometric analysis (reference value: 0.5 %); type: functional
MGC-803 [9] = test: Induction of apoptosis in human MGC-803 cells assessed as early apoptotic cells at 7.5 uM incubated for 48 hrs by Annexin V-FITC/PI staining based flow cytometric analysis (reference value: 2.5 %); type: functional
MGC-803 [10] = test: Induction of apoptosis in human MGC-803 cells assessed as late apoptotic cells at 7.5 uM incubated for 48 hrs by Annexin V-FITC/PI staining based flow cytometric analysis (reference value: 0.5 %); type: functional
MGC-803 [11] = test: Induction of apoptosis in human MGC-803 cells assessed as viable cells at 10 uM incubated for 48 hrs by Annexin V-FITC/PI staining based flow cytometric analysis (reference value: 96.7 %); type: functional; settings: read-out: Activity
MGC-803 [12] = test: Induction of apoptosis in human MGC-803 cells assessed as total apoptotic cells at 10 uM incubated for 24 hrs by Annexin V-FITC/PI staining based flow cytometric analysis (reference value: 7.7 %); type: functional
MGC-803 [13] = test: Cell cycle arrest in human MGC-803 cells assessed as G0/G1 phase cells at 5 uM incubated for 24 hrs by RNase/PI staining based flow cytometric analysis (reference value: 54.99%); type: functional
MGC-803 [14] = test: Cell cycle arrest in human MGC-803 cells assessed as G0/G1 phase cells at 10 uM incubated for 24 hrs by RNase/PI staining based flow cytometric analysis (reference value: 54.99%); type: functional
MGC-803 [15] = test: Induction of mitochondrial dysfunction in human MGC-803 cells assessed as increase in green fluorescence intensity at 7.5 uM incubated for 24 hrs by JC-1 staining based fluorescence microscopic analysis (reference value: 9.9%); type: functional
MGC-803 [16] = test: Induction of mitochondrial dysfunction in human MGC-803 cells assessed as increase in green fluorescence intensity at 10 uM incubated for 24 hrs by JC-1 staining based fluorescence microscopic analysis (reference value: 9.9%); type: functional
MGC-803 [17] = test: Induction of mitochondrial dysfunction in human MGC-803 cells assessed as increase in ratio of green to red fluorescence intensity at 10 uM incubated for 24 hrs by JC-1 staining based fluorescence microscopic analysis; type: functional
MGC-803 [18] = test: Induction of apoptosis in human MGC-803 cells assessed as increase in Bax protein expression at 5 to 10 uM incubated for 24 hrs by Western blot analysis; type: functional, cell-based; settings: dose 5-10 µM
Procedure, shortened: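 After 24 h exposure of MGC-803 cells, Bcl-2, Mcl-1, Bax and cytochrome c release assessed by Western blot with band quantitation; mean ± SD from three independent experiments.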

MGC-803 [19] = test: Induction of mitochondrial dysfunction in human MGC-803 cells assessed as upregulation of cleaved caspase-3 expression at 5 to 10 uM incubated for 24 hrs by Western blot analysis; type: functional, cell-based; settings: dose 5-10 µM
Procedure, shortened: (§2)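 Western blot of caspase 9, 3, 7, PARP and γH2A.X in MGC-803 lysates after 24 h exposure to 5, 7.5 or 10 μM; band quantitation; mean ± SD from three independent experiments.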

MGC-803 [20] = test: Induction of mitochondrial dysfunction in human MGC-803 cells assessed as upregulation of gammaH2AX expression at 5 to 10 uM incubated for 24 hrs by Western blot analysis; type: functional, cell-based; settings: dose 5-10 µM; procedure, shortened: as §2
MGC-803 [21] = test: Induction of mitochondrial dysfunction in human MGC-803 cells assessed as downregulation of procaspase-3 expression at 5 to 10 uM incubated for 24 hrs by Western blot analysis; type: functional, cell-based; settings: dose 5-10 µM; procedure, shortened: as §2
MGC-803 [22] = test: Induction of mitochondrial dysfunction in human MGC-803 cells assessed as downregulation of procaspase-7 expression at 5 to 10 uM incubated for 24 hrs by Western blot analysis; type: functional, cell-based; settings: dose 5-10 µM; procedure, shortened: as §2
[23] = Activation of MAPK pathway in human MGC-803 cells assessed as change in ERK1/2 total expression at 5 to 10 uM incubated for 24 hrs by Western blot analysis; type: cell-based; settings: dose 5-10 µM
[24] = Activation of MAPK pathway in human MGC-803 cells assessed as change in phosphorylated Erk1/2 expression at 5 to 10 uM incubated for 24 hrs by Western blot analysis; type: cell-based; settings: dose 5-10 µM
[25] = Activation of MAPK pathway in human MGC-803 cells assessed as increase in phosphorylated p38 expression at 5 to 10 uM incubated for 24 hrs by Western blot analysis; type: cell-based; settings: filed as activator, dose 5-10 µM
[26] = Toxicity in SCID mouse xenografted with human MGC-803 cells assessed as effect on liver at 12.5 to 25 mg/kg, IG administered for 21 days by H&E staining based histopathological analysis; type: organism-based; settings: in vivo, po, 504 h, dose 12.5-25 mg/kg, time 21 day
Procedure, shortened: (§3)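 SCID mice bearing subcutaneous MGC-803 xenografts (right side) dosed with 12.5 or 25 mg/kg over 21 days, 0.5% CMC-Na vehicle as control; body weight and tumor size monitored periodically; major organs examined histopathologically at end; means ± SD.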

[27] = Toxicity in SCID mouse xenografted with human MGC-803 cells assessed as effect on kidney at 12.5 to 25 mg/kg, IG administered for 21 days by H&E staining based histopathological analysis; type: organism-based; settings: in vivo, po, 504 h, dose 12.5-25 mg/kg, time 21 day; procedure, shortened: as §3

## Cc1cc(N2CC[C@@H](C)[C@@H](N(C)c3ncnc4[nH]ccc34)C2)n2nc(SCc3ccc(C(F)(F)F)cc3)nc2n1
BGC-823
  IC50: 23.3 µM
[1]
  IC50 at 72 h: 17.3 µM
MGC-803 [2]
  inhibition at 2 µM: 54%
MGC-803 [3]
  inhibition at 3 µM: 73%
MGC-803 [4]
  inhibition: Dose-Dependent Effect
MGC-803 [5]
  Activity: Active
MGC-803 [6]
  Activity: 8.8%
MGC-803 [7]
  Activity: 3.5%
MGC-803 [8]
  Activity: 17.2%
MGC-803 [9]
  Activity: 8.8%
MGC-803 [10]
  Activity: 67.5%
MGC-803 [11]
  viability at 10 µM: 17%
MGC-803 [12]
  Activity: 40.7%
MGC-803 [13]
  Activity: 56.93%
MGC-803 [14]
  Activity: 56.74%
MGC-803 [15]
  Activity: 39.1%
MGC-803 [16]
  Activity: 49.1%
MGC-803 [17]
  Ratio: <=8.73
MGC-803 [18]
  Activity: Active
MGC-803 [19]
  Activity: Active
MGC-803 [20]
  Activity: Active
MGC-803 [21]
  Activity: Active
MGC-803 [22]
  Activity: Active
[23]
  Activity: inactive
[24]
  Activity: inactive
[25]
  Activity: Active
[26]
  Activity: Non-Toxic
[27]
  Activity: Non-Toxic
